Key:
[1] = Cytotoxicity against human LEP-3 cells after 24 hrs by MTS assay; type: toxicity, cell-based
Outline: (§1)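 Cells were exposed for 24 h to compound diluted 1:10, 1:100, 1:1000 and 1:10,000 from a 4 mg/ml DMSO stock; untreated controls were grown in non-modified medium. MTS was added for 2 h at 37 °C under 5% CO2, and absorbance was read at 490 nm. Viability is expressed as % of untreated control, averaged over three independent assays. EC50 or IC50 values were calculated from the plotted data.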

[2] = Cytotoxicity against human HeLa cells after 24 hrs by MTS assay; type: functional, cell-based; outline: as §1
[3] = Photostability of the compound in DMF at 4089 +/- 0.164 10^-5mol/L measured up to 240 mins in presence of UV-light by UV-vis spectrophotometric analysis; conditions: 4 h
[4] = Cytotoxicity against human MDA-MB-231 cells after 24 hrs by MTS assay; type: functional, cell-based; conditions: MDA-MB-231, 24 h; outline: as §1
[5] = Photostability of the compound in DMF at 2275 +/- 0.091 10^-5mol/L measured up to 240 mins in presence of UV-light by UV-vis spectrophotometric analysis; conditions: 4 h
[6] = Photostability of the compound in DMF at 5242 +/- 0.209 10^-5mol/L measured up to 240 mins in presence of UV-light by UV-vis spectrophotometric analysis; conditions: 4 h
[7] = Cytotoxicity against human HepG2 cells after 24 hrs by MTS assay; type: functional, cell-based; conditions: HepG2, 24 h; outline: as §1
[8] = Cytotoxicity against human HT-29 cells after 24 hrs by MTS assay; type: functional, cell-based; conditions: HT-29, 24 h; outline: as §1
[9] = Photostability of the compound in DMF at 3916 +/- 0.158 10^-5mol/L measured up to 240 mins in presence of UV-light by UV-vis spectrophotometric analysis; conditions: 4 h
[10] = Photostability of the compound in DMF at 2185 +/- 0.087 10^-5mol/L measured up to 240 mins in presence of UV-light by UV-vis spectrophotometric analysis; conditions: 4 h
HT-29 = assay: Ratio of IC50 for human LEP-3 cells to IC50 for human HT-29 cells
[11] = Antiproliferative activity against human HeLa cells after 24 hrs by MTS assay; type: functional, cell-based; outline: as §1
[12] = Antiproliferative activity against human MDA-MB-231 cells after 24 hrs by MTS assay; type: functional, cell-based; conditions: MDA-MB-231, 24 h; outline: as §1
[13] = Photostability of the compound in DMF assessed as drug degradation at 3128 +/- 0.125 10^-5mol/L measured after 240 mins in presence of UV-light by UV-vis spectrophotometric analysis; type: physicochemical; conditions: DMF solution under UV light; read-out: Drug degradation
[14] = Antiproliferative activity against human HT-29 cells after 24 hrs by MTS assay; type: functional, cell-based; conditions: HT-29, 24 h; outline: as §1
[15] = Antiproliferative activity against human LEP-3 cells after 24 hrs by MTS assay; type: cell-based; conditions: LEP-3, 24 h; outline: as §1
[16] = Antiproliferative activity against human HepG2 cells after 24 hrs by MTS assay; type: functional, cell-based; conditions: HepG2, 24 h; outline: as §1

Row | Stability [3] | Stability [5] | Stability [6] | Stability [9] | Stability [10] | degraded at 4 h [13] | SMILES | IC50 at 24 h [1] | IC50 [2] | IC50 [4] | IC50 [7] | IC50 [8] | Ratio IC50 (HT-29) | EC50 [11] | EC50 [12] | EC50 [14] | EC50 [15] | EC50 [16]
1 | Stable | Stable | Stable | Stable | Stable |  | CCNc1nnc(CSc2nc3sc(C(=O)OCC)c(C)c3c(=O)n2CC)s1 | 0.089 µM | 0.83 µM | 2.13 µM | 9.51 µM | 9.12 µM |  |  |  |  |  | 
2 | Stable | Stable | Stable | Stable | Stable |  | CCNC(=S)NNC(=O)CSc1nc2sc(C(=O)OCC)c(C)c2c(=O)n1CC | 0.8 µM | 8.71 µM | 0.000231 µM | 8.71 µM | 7.38 µM |  |  |  |  |  | 
3 | Stable | Stable | Stable | Stable | Stable |  | CCNc1nnc(CSc2nc3sc(C)c(C)c3c(=O)n2CC)s1 | 191 µM | 7.42 µM | 9.4 µM | 0.99 µM | 3.58 µM |  |  |  |  |  | 
4 | Stable | Stable | Stable | Stable | Stable |  | CCNc1nnc(CSc2nc3sc4c(c3c(=O)n2CC)CCCC4)s1 | 9.77 µM |  |  | 9.8 µM | 0.001 µM | 100 | 9.28 µM | 0.001 µM |  |  | 
5 |  |  |  |  |  | 30% | CCNC(=S)NNC(=O)CSc1nc2sc(C)c(C)c2c(=O)n1CC | 0.01 µM |  |  |  |  |  | 0.43 µM | 8.86 µM | 0.085 µM |  | 
6 | Stable | Stable | Stable | Stable | Stable |  | CCNC(=S)NNC(=O)CSc1nc2sc3c(c2c(=O)n1CC)CCCC3 |  |  |  |  |  |  | 7.97 µM | 9.33 µM | 1.13 µM | 8.25 µM | 2.72 µM

Source: ChEMBL document CHEMBL3872203, “Synthesis, anticancer activity and photostability of novel 3-ethyl-2-mercapto-thieno[2,3-d]pyrimidin-4(3H)-ones” (Eur J Med Chem, 2016)
